Assay results taken from ChEMBL document CHEMBL4513216, “Probing the Open Global Health Chemical Diversity Library for Multistage-Active Starting Points for Next-Generation Antimalarials” (ACS Infect Dis, 2020).

assay: Toxicity liver stage against HepG2, at 10uM; assay type: cell-based; design: test concentration 10 uM, cell line HepG2-A16-CD81EGFP; conditions: human, HepG2-A16-CD81EGFP cells; read-out: INHIBITION
Outline: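 Uninfected HepG2-A16-CD81EGFP cells, 3 × 10^3 per well, 1536-well, plated on prespotted compound at 10 μM final, parasite-free screening media added to match infected plates; puromycin 10 μM positive, DMSO 0.5% negative; run in parallel with 48 h PbLuc assay at 37 °C, 5% CO2; viability by CellTiter-Glo luminescence, normalized to controls.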

Row | Compound | cytotoxicity at 10 µM
1 | COC(=O)c1ccccc1NC(=O)c1c(C)cn(C)c1CC(=O)O | -6.14%
2 | CCc1c(C)sc2nc3n(CC(N)=O)nc(SC)n3c(=O)c12 | -0.817%
3 | Cc1cc(C)n(-c2ccnc(N3CCC(C(=O)N4CCCC4)CC3)n2)n1 | -9.87%
4 | Cc1cc2nc(SCC(=O)N3CCCC3)n(C)c(=O)c2[nH]1 | 11.1%
5 | CCOc1cc2c(cc1CCC(=O)O)CCC2 | -4.63%
6 | COc1cccc(C2CC(=O)Nc3nc(N4CCCCC4)sc32)c1OC (stereo unspecified) | 10.4%
7 | O=C1CC(c2ccsc2)c2c(n(C3CCOCC3)[nH]c2=O)N1 (stereo unspecified) | 0.847%
8 | CCc1cc(=O)[nH]c2nnc(SCC(=O)OC)n12 | -16.6%
9 | CCC1=N[C@@]2(CC[C@@H]3CN(C(=O)NC(C)C)C[C@@H]32)C(=O)N1C | -18%
10 | CCOc1ccc(N2CCCN=C2NC(=O)c2ccc(Cl)cc2)cc1 | 8.1%
11 | O=C(O)Cn1ccc2c(Cl)cccc21 | 0.308%
12 | Oc1cc(C2CCCCN2Cc2cccs2)nc(-c2ccncc2)n1 (stereo unspecified) | 7.78%
13 | Cc1cc(C)nc(Nc2cc(C)nc(C3CCN(C(=O)CO)C3)n2)n1 (stereo unspecified) | 5.34%
14 | CNC(=O)C1CN(c2ncccn2)CCN1Cc1ccccc1 (stereo unspecified) | 14.3%
15 | Cc1nc(C(=O)N2CCC(c3cc(CCO)n(C)n3)C2)co1 (stereo unspecified) | -5.42%
16 | CC(C)c1nc(O)c2nnn(C[C@@H]3CCCN(Cc4cccs4)C3)c2n1 | 1.76%
17 | O=C(c1ccccc1F)N1CCOC(c2nc(-c3ncccn3)no2)C1 (stereo unspecified) | -2.5%
18 | O=C(NC[C@]1(O)CN(Cc2ccc(F)cc2)C[C@H]1O)c1ccccn1 | -7.8%
19 | c1c[nH]c2nc(C3CCNC3)nc-2c1 (stereo unspecified) | 10.3%
20 | CC(C)N(C)CC(=O)NCc1ccccc1N1CCN(C)CC1 | -7.85%
21 | CC(C)C(C(=O)N(C)C)c1cccc(Cl)c1 (stereo unspecified) | 6.14%
22 | CCCS(=O)(=O)CC(=O)NC(C)c1cccc(-n2cccn2)c1 (stereo unspecified) | 6%
23 | Cc1nnc(NCCc2coc(-c3ccc(F)cc3)n2)c(C#N)c1C | -16.3%

Row | Compound | cytotoxicity at 10 µM
24 | Cc1ncc(S(=O)(=O)Nc2ccnn2C(C)C)[nH]1 | 9.68%
25 | Cc1cnn(CCNCc2c(C)nn(C)c2Cl)c1 | -15.3%
26 | Cc1nc(CN(C)S(=O)(=O)c2ccc(F)cc2Br)no1 | -6.26%
27 | N#Cc1c(F)cccc1Nc1cnn(CC(=O)N2CCOCC2)c1 | 2.2%
28 | c1cc(CCN2CCCC2CN2CCCCC2)ccn1 (stereo unspecified) | 0.295%
29 | CC1CN(S(=O)(=O)c2ccc(F)cc2)c2cccnc2O1 (stereo unspecified) | -0.781%
30 | CC(=O)N1CCN(CC(=O)N2CCN(c3cccc(C)c3)CC2)CC1 | -3.83%
31 | CN(Cc1noc(C2CC2)n1)C1CCN(Cc2nc(C3CC3)no2)C1 (stereo unspecified) | -1.57%
32 | CC(C)(C(=O)NCC(=O)NC1CC1)c1ccccc1F | -4.9%
33 | CCCc1noc(CN(C)Cc2ccc3c(c2)OCO3)n1 | -11.1%
34 | CC(C)Nc1cccc(CNC(=O)N2CCC(N3CC=CC3)C2)c1 (stereo unspecified) | 2.01%
35 | Cn1ncnc1CNC1CCc2cc(Cl)ccc21 (stereo unspecified) | 9.57%
36 | CC(C)OC(=O)NCc1ccc(NCc2cnn(C(C)(C)C)c2)cc1 | -0.741%
37 | CC(=O)Nc1cc2c(cc1C)OCO2 | 10.5%
38 | CC(C)n1ncc2c1NC(=O)C(C#N)C21CCCCC1 (stereo unspecified) | -0.47%
39 | CC(C)(C)OC(=O)N1CCN(S(C)(=O)=O)C2(CCCCC2)C1 | 10.3%
40 | CC(C)NC(=O)[C@@H]1C[C@H]2OCC[C@H]2N(Cc2ccc3ccccc3n2)C1 | -66.8%
41 | Cc1ccsc1C(=O)N1CCc2ncnc(NC(C)C)c2CC1 | -79.3%
42 | O=C(NCC1CC1)C1CN(C(=O)Nc2ccccc2)CC12CCOCC2 (stereo unspecified) | -82.6%
43 | CN(C)c1nccc(NCc2cc(-c3cccs3)n[nH]2)n1 | -5.03%
44 | O=c1[nH]c(-c2ccncc2)ncc1-c1ccnc(NC2CC2)n1 | -11.7%
45 | NS(=O)(=O)NCc1cc(-c2ccco2)n(CC(F)(F)F)n1 | -4.41%
46 | CS(=O)(=O)N1CC[C@@H]2[C@@H](CCC(=O)N2CCC2=CCCCC2)C1 | -5.64%

Row | Compound | cytotoxicity at 10 µM
47 | Cc1cccc(CN2CCN(C(=O)c3cnc(C)[nH]c3=O)CC2)c1 | -3.32%
48 | OCc1ccc(-c2nccn2CCc2nc3c(s2)CCCC3)o1 | 4.71%
49 | CCN1CCC(N2C[C@H]3OC(=O)N(CCc4cccc(Cl)c4)[C@H]3C2)CC1 | -5.4%
50 | Cc1ccc(C)c2c(=O)cc(CN3CC[C@@H](N)[C@H](O)C3)[nH]c12 | 8.24%
51 | CC(C)N1CC2(CCC1=O)CCN(C(=O)c1cc(F)ccc1Cl)CC2 | 0.247%
52 | CSCCN1CCN(c2nc(N)ncc2C)CC1 | 1.54%
53 | COCCN(C)C[C@@H]1CN(C(=O)c2ccc(SC)cc2)C[C@@H]1CO | 4.44%
54 | c1cncc(-c2noc(CCNc3ncnc4c3CCNCC4)n2)c1 | 3.38%
55 | CC(=O)N1C[C@H](NC(=O)c2ccnc(N)c2)[C@@H](C(C)C)C1 | 8.64%
56 | Cc1cc(C)cc(-c2cc(C3CCOC3)c(C#N)c(N)n2)c1 (stereo unspecified) | 1.44%
57 | OC1CCCOC12CCN(Cc1nnc(-c3cccnc3)o1)CC2 (stereo unspecified) | 4.49%
58 | CCCN1CCC(NN2CCN(C)CC2)CC1 | -2.38%
59 | CC(C)CCN1CC2(CCCN(C(=O)CNC(=O)N(C)C)C2)CCC1=O (stereo unspecified) | 9.94%
60 | Cc1nc2c(N(CCC(N)=O)CCc3ccccc3)ncnc2o1 | 4.6%
61 | CN(Cc1cc[nH]n1)C(=O)c1cn(Cc2c(F)cccc2F)nn1 | 7.29%
62 | Cc1ccc(O)c(C(=O)N2C[C@@H](C(=O)O)[C@H](c3ccccc3)C2)c1 | 0.00559%
63 | CN(C)CCN(CC1CCCO1)S(=O)(=O)NCc1ccccc1 (stereo unspecified) | 0.666%
64 | COc1ccc(-n2c(CO)nc3ccccc32)cc1CO | 1.78%
65 | COc1ccc(CN(Cc2cnn(C)c2)CC(C)C)cn1 | -18.4%
66 | Cc1cc(C)n2nc(C(=O)N3CCCC4(CCOC4)C3)cc2n1 (stereo unspecified) | 7.73%
67 | Cc1ccc(C(C(=O)N2CC(c3ccccn3)C2)N(C)C)cc1 (stereo unspecified) | -9.82%
68 | CCNc1ncc(C(=O)NCCCc2ccncc2)cn1 | 0.562%
69 | Cc1ccc(Oc2ncccc2CNC(=O)NC2CCCCC2)cn1 | -3.01%

Row | Compound | cytotoxicity at 10 µM
70 | CC(C)C(=O)N1CCN(C(=O)c2cc(C(C)C)no2)[C@H]2CS(=O)(=O)C[C@H]21 | -9.43%
71 | CN1CCC(C2CCN(Cc3cccc(-n4cccn4)c3)CC2)C1 (stereo unspecified) | -6.15%
72 | CN(Cc1noc(-c2ccccc2)n1)C(=O)CSc1nnc(N)s1 | 0.712%
73 | CCOc1ccccc1-c1cc2c(cc1C(N)=O)OCO2 | 5.05%
74 | CCC(=O)N1CCN(Cc2cc(-c3ccncc3)nn2C)CC1 | 4.24%
75 | Cc1cc(C)n(CC2CN(CC(=O)NCc3cccs3)CCO2)n1 (stereo unspecified) | -9.89%
76 | COc1cc(CNCc2ccnc(N3CCOCC3)c2)cc(OC)c1 | 6.1%
77 | CCS(=O)(=O)N(C)CCCNCc1c(C)nn(C)c1N(C)C | -8.72%
78 | CC(Cn1ccnc1)NC(=O)C1(c2cccc(Cl)c2)CC1 (stereo unspecified) | -19.3%
79 | CC(C)c1nc(CN2CCCC2c2cnn(C)c2)cs1 (stereo unspecified) | 0.0791%
80 | Cc1ccc(-c2nnc(CN3CCOC(Cn4cncn4)C3)o2)cc1 (stereo unspecified) | -10.2%
81 | CCc1nc(CN(C(C)=O)C2CCN(CCc3ccccc3)C2)no1 (stereo unspecified) | -2.18%
82 | CN(CCC(=O)N1CCc2sccc2C1)Cc1cnn(C)c1 | -18.6%
83 | CN(CCC(=O)N1CCc2sccc2C1)Cc1cc(Br)cs1 | -14.8%
84 | Cc1noc(C)c1CC(=O)N1CCc2sccc2C1 | -18.4%
85 | COc1ccc(C)cc1C(C)NC(=O)CCn1cncn1 (stereo unspecified) | -7.82%
86 | O=C(NCCN1C(=O)c2ccccc2C1=O)c1scnc1Cl | -12.3%
87 | Cc1ccc(C(=O)N2CCN(Cc3cccs3)CC2)n1C | -5.37%
88 | Cc1cc(C)n(CC2CCCN2C(=O)c2ccc3nnc(C)n3c2)n1 (stereo unspecified) | -3.6%
89 | COc1ccc(N2CCN(C(=O)NC(C)c3nncn3C)CC2)cc1 (stereo unspecified) | -7.12%
90 | Cc1cc(NC(=O)CN2CCCC2c2noc(C3CC3)n2)n(C)n1 (stereo unspecified) | -1.16%
91 | COc1cc(C(=O)N2CCCC(n3ccnc3)C2)cc2c1OCCO2 (stereo unspecified) | -5.28%
92 | CC(=O)Nc1nc(C(=O)NCc2ccc(N3CCOCC3)nc2)cs1 | -14%

Row | Compound | cytotoxicity at 10 µM
93 | COc1c(CNCc2ccnc(N3CCOCC3)c2)c(C)nn1C | -1.82%
94 | O=C(CN1CCCC1c1cccs1)N1CCc2sccc2C1 (stereo unspecified) | -17%
95 | COc1ccc(CNC(=O)Nc2cccnc2N2CCCC2)cc1 | -21.5%
96 | COc1cc(C)nc(N2CCN(C(=O)c3cc(C)no3)CC2)n1 | -30.4%
97 | O=C(c1ccc(OCC2CC2)nc1)N1CCCC(n2ccnc2)C1 (stereo unspecified) | -9.16%
98 | CCCNC(=O)CCC(=O)Nc1ccc(-n2cncn2)c(F)c1 | 1.94%
99 | Cc1cnn(CCNCc2nc(COc3ccc(F)cc3)no2)c1 | -5.61%
100 | Cc1nc(C2CCCN2CC(=O)N2CCCc3ccccc32)no1 (stereo unspecified) | -8.7%
101 | O=C(NCc1ccccn1)N(Cc1ccc(F)cc1F)C1CC1 | -17.5%
102 | N#Cc1ccccc1N1CCCN(C(=O)CCn2cccn2)CC1 | -13.1%
103 | Cc1noc(C2CCN(Cc3cc(=O)n(C)c(=O)n3C)CC2)n1 | -2.57%
104 | Cc1ccsc1CNc1cc(N2CCCC2CO)ncn1 (stereo unspecified) | -2.45%
105 | Cc1nc(CN2CCCC(N(C)Cc3nnsc3Cl)C2)no1 (stereo unspecified) | -4.36%
106 | CC(=O)Nc1ccc(Oc2cc(C)nc(C3CCNCC3)c2)cc1 | 2.69%
107 | Cc1ccc(CN(Cc2c[nH]cn2)C2CC(C)(C)NC(C)(C)C2)o1 | -0.105%
108 | O=C([C@H]1C[C@H]2OCC[C@H]2N(Cc2ccoc2)C1)N1CCCO1 | -69.8%
109 | NCC(=O)N1CCC(c2ccnc(Nc3cc(C(F)(F)F)ccn3)n2)C1 (stereo unspecified) | 9.83%
110 | CN1CCN(CC2CN(CC3CC3)Cc3nccn3C2)CC1 (stereo unspecified) | -76.1%
111 | CCS(=O)(=O)N1CCC2(CN(c3cccc(F)c3)C(=O)CN2C)C1 (stereo unspecified) | -74.4%
